Values after ≈ are worked out from the molar mass of the structure shown.
Key:
[1] = Drug level in mouse blood at 50 mg/kg, po after 1 hr by microbiological assay; format: ADME, organism-based; design: dose 50 mg/kg, route oral; conditions: read-out: Drug uptake
Method in brief: (§1)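 Mice given a single 50 mg/kg dose by the route in the line. Groups of five killed at each time point and blood taken from the cut axilla, heparinized and stored at 4 °C. Blood assayed the same day by large-plate microbiological assay with Sarcina lutea NCTC 8340, overnight at 30 °C. Standards made in mouse blood, with pH 7.2 phosphate-buffered saline as diluent.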

Escherichia coli = experiment: Antibacterial activity against Escherichia coli after 18 hrs by serial dilution method; format: functional
Method in brief: (§2)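 MICs by serial dilution on nutrient agar. Inoculum 0.001 mL of undiluted overnight broth culture. Plates incubated at 37 °C for 18 h before reading.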

[2] = Drug level in mouse blood at 50 mg/kg, po after 2 hrs by microbiological assay; format: ADME, organism-based; design: dose 50 mg/kg, route oral; conditions: read-out: Drug uptake; method in brief: as §1
[3] = Drug level in mouse blood at 50 mg/kg, po after 4 hrs by microbiological assay; format: ADME, organism-based; design: dose 50 mg/kg, route oral; conditions: read-out: Drug uptake; method in brief: as §1
[4] = Drug level in mouse blood at 50 mg/kg, po after 10 mins by microbiological assay; format: ADME, organism-based; design: dose 50 mg/kg, route oral; conditions: read-out: Drug uptake; method in brief: as §1
Proteus mirabilis = experiment: Antibacterial activity against Proteus mirabilis after 18 hrs by serial dilution method; format: functional; method in brief: as §2
Shigella sonnei = experiment: Antibacterial activity against Shigella sonnei after 18 hrs by serial dilution method; format: functional; method in brief: as §2
Salmonella typhi = experiment: Antibacterial activity against Salmonella typhi after 18 hrs by serial dilution method; format: functional, Salmonella enterica subsp. enterica serovar Typhi; conditions: Salmonella enterica
Method in brief: (§3)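 MICs by serial dilution on nutrient agar. Inoculum 0.001 mL of undiluted overnight broth culture. Plates incubated 18 h at 37 °C before reading. The S. aureus Russell strain produces β-lactamase and resists benzylpenicillin.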

[5] = Drug level in mouse blood at 50 mg/kg, po after 30 mins by microbiological assay; format: ADME, organism-based; design: dose 50 mg/kg, route oral; conditions: read-out: Drug uptake; method in brief: as §1
[6] = Drug level in mouse blood at 50 mg/kg, po after 20 mins by microbiological assay; format: ADME, organism-based; design: dose 50 mg/kg, route oral; conditions: read-out: Drug uptake; method in brief: as §1
Staphylococcus aureus [7] = experiment: Antibacterial activity against Staphylococcus aureus Oxford after 18 hrs by serial dilution method; format: functional; method in brief: as §2
Staphylococcus aureus [8] = experiment: Antibacterial activity against beta-lactamase producing benzylpenicillin-resistant Staphylococcus aureus Russell after 18 hrs by serial dilution method; format: functional; method in brief: as §3
Klebsiella aerogenes = experiment: Antibacterial activity against Klebsiella aerogenes after 18 hrs by serial dilution method; format: functional; method in brief: as §2
[9] = Drug level in mouse blood at 50 mg/kg, iv after 20 mins by microbiological assay; format: ADME, organism-based; design: dose 50 mg/kg, route intravenous; conditions: read-out: Drug uptake; method in brief: as §1
[10] = Drug level in mouse blood at 50 mg/kg, iv after 30 mins by microbiological assay; format: ADME, organism-based; design: dose 50 mg/kg, route intravenous; conditions: read-out: Drug uptake; method in brief: as §1
[11] = Drug level in mouse blood at 50 mg/kg, sc after 30 mins by microbiological assay; format: ADME, organism-based; design: dose 50 mg/kg, route subcutaneous; conditions: read-out: Drug uptake; method in brief: as §1
[12] = Drug level in mouse blood at 50 mg/kg, sc after 10 mins by microbiological assay; format: ADME, organism-based; design: dose 50 mg/kg, route subcutaneous; conditions: read-out: Drug uptake; method in brief: as §1
[13] = Drug level in mouse blood at 50 mg/kg, sc after 4 hrs by microbiological assay; format: ADME, organism-based; design: dose 50 mg/kg, route subcutaneous; conditions: read-out: Drug uptake; method in brief: as §1
[14] = Drug level in mouse blood at 50 mg/kg, sc after 1 hr by microbiological assay; format: ADME, organism-based; design: dose 50 mg/kg, route subcutaneous; conditions: read-out: Drug uptake; method in brief: as §1
[15] = Drug level in mouse blood at 50 mg/kg, sc after 2 hrs by microbiological assay; format: ADME, organism-based; design: dose 50 mg/kg, route subcutaneous; conditions: read-out: Drug uptake; method in brief: as §1
[16] = Drug level in mouse blood at 50 mg/kg, iv after 10 mins by microbiological assay; format: ADME, organism-based; design: dose 50 mg/kg, route intravenous; conditions: read-out: Drug uptake; method in brief: as §1
[17] = Drug level in mouse blood at 50 mg/kg, iv after 1 hr by microbiological assay; format: ADME, organism-based; design: dose 50 mg/kg, route intravenous; conditions: read-out: Drug uptake; method in brief: as §1
[18] = Drug level in mouse blood at 50 mg/kg, sc after 20 mins by microbiological assay; format: ADME, organism-based; design: dose 50 mg/kg, route subcutaneous; conditions: read-out: Drug uptake; method in brief: as §1
[19] = Drug level in mouse blood at 50 mg/kg, iv after 2 hrs by microbiological assay; format: ADME, organism-based; design: dose 50 mg/kg, route intravenous; conditions: read-out: Drug uptake; method in brief: as §1
[20] = Drug level in mouse blood at 50 mg/kg, iv after 4 hrs by microbiological assay; format: ADME, organism-based; design: dose 50 mg/kg, route intravenous; conditions: read-out: Drug uptake; method in brief: as §1

| Compound | MIC (Escherichia coli) [µg/mL] | MIC (Proteus mirabilis) [µg/mL] | MIC (Shigella sonnei) [µg/mL] | MIC (Salmonella typhi) [µg/mL] | MIC (Staphylococcus aureus [7]) [µg/mL] | MIC (Staphylococcus aureus [8]) [µg/mL] | MIC (Klebsiella aerogenes) [µg/mL] | other results |
| --- | --- | --- | --- | --- | --- | --- | --- | --- |
| N[C@@H](C(=O)N[C@@H]1C(=O)N2C(C(=O)O)=C(Cc3ccccc3)CS[C@H]12)c1ccccc1 | 25 (≈ 59 µM) | 50 (≈ 118 µM) | 25 (≈ 59 µM) | 25 (≈ 59 µM) | 0.1 (≈ 0.236 µM) | 2.5 (≈ 5.9 µM) | 25 (≈ 59 µM) | concentration at 1 h [1]: 190 ng/mL; concentration at 2 h [2]: 340 ng/mL; concentration at 4 h [3]: 150 ng/mL; concentration at 10 min [4]: 110 ng/mL; concentration at 0.5 h [5]: 210 ng/mL; concentration at 20 min [6]: 180 ng/mL |
| Cc1ccncc1CC1=C(C(=O)O)N2C(=O)[C@@H](NC(=O)[C@H](N)c3ccccc3)[C@H]2SC1 | 12.5 (≈ 28.5 µM) | 25 (≈ 57 µM) | 12.5 (≈ 28.5 µM) | 5 (≈ 11.4 µM) | 0.12 (≈ 0.274 µM) | 12.5 (≈ 28.5 µM) | 12.5 (≈ 28.5 µM) |  |
| COC(=O)CC1=C(C(=O)O)N2C(=O)[C@@H](NC(=O)[C@H](N)c3ccccc3)[C@H]2SC1 | 31 (≈ 76.5 µM) | 63 (≈ 155 µM) | 16 (≈ 39.5 µM) | 8 (≈ 19.7 µM) | 0.5 (≈ 1.23 µM) | 16 (≈ 39.5 µM) | 63 (≈ 155 µM) |  |
| N[C@@H](C(=O)N[C@@H]1C(=O)N2C(C(=O)O)=C(Cc3ccccc3C(=O)O)CS[C@H]12)c1ccccc1 |  |  | 12.5 (≈ 26.7 µM) | 50 (≈ 107 µM) |  | 12.5 (≈ 26.7 µM) |  | concentration at 1 h [1]: 3200 ng/mL; concentration at 20 min [9]: 83600 ng/mL; concentration at 0.5 h [10]: 75400 ng/mL; concentration at 0.5 h [11]: 58000 ng/mL; concentration at 2 h [2]: 2800 ng/mL; concentration at 4 h [3]: 3200 ng/mL; concentration at 10 min [12]: 63200 ng/mL; concentration at 4 h [13]: 31200 ng/mL; concentration at 10 min [4]: 1100 ng/mL; concentration at 1 h [14]: 49200 ng/mL; concentration at 2 h [15]: 40600 ng/mL; concentration at 10 min [16]: 102000 ng/mL; concentration at 1 h [17]: 64400 ng/mL; concentration at 20 min [18]: 66000 ng/mL; concentration at 0.5 h [5]: 2400 ng/mL; concentration at 20 min [6]: 1400 ng/mL; concentration at 2 h [19]: 29100 ng/mL; concentration at 4 h [20]: 18100 ng/mL |
| CN(C)S(=O)(=O)c1ccc(CC2=C(C(=O)O)N3C(=O)[C@@H](NC(=O)[C@H](N)c4ccccc4)[C@H]3SC2)cc1 | 25 (≈ 47.1 µM) | 125 (≈ 236 µM) | 25 (≈ 47.1 µM) | 25 (≈ 47.1 µM) | 0.5 (≈ 0.942 µM) | 500 (≈ 942 µM) | 50 (≈ 94.2 µM) |  |
| Cn1cccc1CC1=C(C(=O)O)N2C(=O)[C@@H](NC(=O)[C@H](N)c3ccccc3)[C@H]2SC1 | 500 (≈ 1170 µM) | 500 (≈ 1170 µM) | 500 (≈ 1170 µM) | 50 (≈ 117 µM) | 1.25 (≈ 2.93 µM) | 50 (≈ 117 µM) | 500 (≈ 1170 µM) |  |
| CC(=O)OCCC1=C(C(=O)O)N2C(=O)[C@@H](NC(=O)[C@H](N)c3ccccc3)[C@H]2SC1 | > 50 | > 50 | 50 (≈ 119 µM) | 25 (≈ 59.6 µM) | 0.5 (≈ 1.19 µM) | 10 (≈ 23.8 µM) | 25 (≈ 59.6 µM) |  |
| N[C@@H](C(=O)N[C@@H]1C(=O)N2C(C(=O)O)=C(Cc3ccccc3C(F)(F)F)CS[C@H]12)c1ccccc1 | > 100 | > 100 | > 100 | > 100 | 0.5 (≈ 1.02 µM) | 5 (≈ 10.2 µM) | > 100 |  |

Reference: ChEMBL document CHEMBL3244187, “Structure--activity relationships in cephalosporins prepared from penicillins. 2. Analogues of cephalexin substituted in the 3-methyl group” (J Med Chem, 1977)
